Published values of several laboratories.
Each line is one published result; the experiments were not run side by side.
Target: cAMP-dependent protein kinase catalytic subunit beta (PRKACB, Homo sapiens, UniProt P22694)

`Nc1ncnc2occ(-c3ccc(NC(=O)Nc4cc(C(F)(F)F)ccc4F)cc3)c12` has a remaining activity of 22% (enzyme activity, inhibitor; 20 µM).
The activity vs control of `Cc1ccc(C(=O)NCc2ccsc2)cc1C#Cc1cn(C(C)C)c2ncnc(N)c12` is reported as 111% (enzyme activity, inhibitor; 1 µM).
With `O=C(Nc1cccnn1)N1CCC(=Cc2cccc(Oc3ccc(C(F)(F)F)cn3)c2)CC1` the remaining binding was 100% (cell-free assay, competition with immobilised ligand; 1 µM).
The remaining activity of `O=C(Nc1cnn(-c2csc(C(=O)NC3COC3)c2)c1)Nc1ccccc1Cl` is reported as 99% (enzyme activity, inhibitor; 5 µM).
For `COc1cc(-c2cc(-c3ccc(N4CCNCC4)cc3)cnc2C)cc(OC)c1OC`, the inhibition was 3% (enzyme activity, inhibitor; 1 µM).
`CC(C)(O)[C@H]1CC[C@H](Nc2ccc3ncc(-c4cccc(C(F)(F)F)c4)n3n2)CC1` has a remaining activity of 97.7% (enzyme activity, inhibitor; 1 µM).
For `C[C@H](c1ccnc(Nc2nc3ccc(-c4cc(N(C)C)ncn4)cc3[nH]2)c1)N1CCN(C(=O)CC(F)(F)F)CC1`, the remaining binding was 100% (cell-free assay, competition with immobilised ligand; 0.1 µM).
`COc1cc(Cl)c(C(=O)N[C@@H](CN[C@H]2CC[C@@H](N)CC2)Cc2ccc(C#N)cc2)cc1-c1ccc(CN[C@H](C)c2ccc(C)cc2)o1` has a remaining activity of 66% (enzyme activity, inhibitor; 1 µM).
`Cc1ccc(C(=O)Nc2ccc(CN3CCN(C)CC3)c(C(F)(F)F)c2)cc1C#Cc1cnc2cccnn12` has a remaining activity of 83% (enzyme activity, inhibitor; 23.5 nM).
With `Cc1sc(C(=O)NC2COC2)cc1-n1cc(NC(=O)Nc2c(F)cccc2Cl)cn1` the remaining activity was 104% (enzyme activity, inhibitor; 10 µM).
`C[C@@H]1CN(c2cc(-c3nn(C)c4ccc(OC5(C)CC5)cc34)ncn2)C[C@H](C)O1` has a remaining binding of 100% (cell-free assay, competition with immobilised ligand; 1 µM).
`Cn1cnc(Br)c1C1=CN(c2ncnc3[nH]cnc23)CCS1` gave an inhibition of 18.7% (enzyme activity, inhibitor, radiometric; 50 nM).
`CN1CC(Oc2cnc(C#N)cc2-c2ccn3nc(NC(=O)C4CC4)cc3c2)C1` gave an inhibition of -10% (enzyme activity, inhibitor; 1 µM).
